Consider one compound from ChEMBL document CHEMBL4014344, “Discovery of the Soluble Guanylate Cyclase Stimulator Vericiguat (BAY 1021189) for the Treatment of Chronic Heart Failure” (J Med Chem, 2017).

pEC50, pIC50: −log10 of the molar value. Active and inactive are the calls of the source. No cut-off for these calls is given here.

In data set [1] the target is T1, Guanylate cyclase soluble subunit alpha-1 (Rattus norvegicus) (UniProt P19686).
T1 sequence (whole entry): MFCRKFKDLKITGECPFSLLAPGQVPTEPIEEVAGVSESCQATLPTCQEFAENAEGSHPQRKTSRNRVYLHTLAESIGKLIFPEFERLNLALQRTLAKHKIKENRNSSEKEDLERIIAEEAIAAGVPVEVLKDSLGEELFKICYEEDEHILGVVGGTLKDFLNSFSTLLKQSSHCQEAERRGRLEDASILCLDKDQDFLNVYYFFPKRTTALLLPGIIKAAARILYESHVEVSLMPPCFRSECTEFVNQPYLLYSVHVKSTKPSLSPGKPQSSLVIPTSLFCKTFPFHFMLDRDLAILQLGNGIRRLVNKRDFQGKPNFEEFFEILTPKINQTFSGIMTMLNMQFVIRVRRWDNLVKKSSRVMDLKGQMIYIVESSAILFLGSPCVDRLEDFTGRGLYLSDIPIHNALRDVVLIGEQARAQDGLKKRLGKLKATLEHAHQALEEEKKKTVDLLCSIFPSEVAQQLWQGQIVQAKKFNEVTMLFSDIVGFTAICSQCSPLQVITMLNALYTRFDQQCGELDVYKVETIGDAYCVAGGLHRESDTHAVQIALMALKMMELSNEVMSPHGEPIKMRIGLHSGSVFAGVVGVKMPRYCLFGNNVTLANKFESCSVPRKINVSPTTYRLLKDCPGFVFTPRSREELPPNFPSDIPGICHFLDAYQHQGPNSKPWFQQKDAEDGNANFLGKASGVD
Kind of data set: Stimulation of rat recombinant sGCalpha1 subunit expressed in CHO cells using alpha-[32P]GTP as substrate assessed as >=3 fold increase in [32P]cGMP formation after 10 mins by radioimmunoassay. Format: cell-based.

Data set [2] in a line: Volume of distribution at steady state in iv dosed Beagle dog after 24 hrs by LC-MS analysis. Format: ADME, organism-based, Canis lupus familiaris. The following applies: in vivo, read-out: Vdss. Put shortly:
(§1)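 Male Wistar rats and female beagle dogs. iv in plasma/DMSO (rat) or H2O/PEG 400/EtOH (dog). Oral gavage in H2O/PEG 400/EtOH for both. Rats jugular-catheterised ≥1 d before dosing. Usually >10 blood samples, at least two after 24 h. Plasma quantified by LC-MS with internal standard. CL, t1/2, Vss and F calculated from plasma curves. Blood clearance via blood/plasma ratio (20 min blood incubation).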

Data set [3] in a line: Clearance in iv dosed Beagle dog blood after 24 hrs by LC-MS analysis. Type of data set: ADME, organism-based, Canis lupus familiaris. The settings on record: whole blood. Put shortly: as §1
A short description of data set [4]: Terminal half life in iv dosed Beagle dog blood after 24 hrs by LC-MS analysis. Type of data set: ADME, organism-based, Canis lupus familiaris. The settings on record: whole blood, read-out: beta t1/2 (converted). Put shortly:
as §1

A short description of data set [5]: Oral bioavailability in Wistar rat administered via oral gavage after 24 hrs by LC-MS analysis. Format: ADME, organism-based. The settings on record: in vivo. Put shortly: as §1
Data set [6] is described as follows: Oral bioavailability in Beagle dog administered via oral gavage after 24 hrs by LC-MS analysis. Type of data set: ADME, organism-based, Canis lupus familiaris. The following applies: in vivo. Put shortly: as §1
In the next data set the target is Cytochrome P450 2C19 (Homo sapiens, UniProt P33261). Description: Inhibition of human liver microsomes CYP2C19 using S-mephenytoin as substrate. Format: ADME.
Sequence of Cytochrome P450 2C19 (P33261 whole entry): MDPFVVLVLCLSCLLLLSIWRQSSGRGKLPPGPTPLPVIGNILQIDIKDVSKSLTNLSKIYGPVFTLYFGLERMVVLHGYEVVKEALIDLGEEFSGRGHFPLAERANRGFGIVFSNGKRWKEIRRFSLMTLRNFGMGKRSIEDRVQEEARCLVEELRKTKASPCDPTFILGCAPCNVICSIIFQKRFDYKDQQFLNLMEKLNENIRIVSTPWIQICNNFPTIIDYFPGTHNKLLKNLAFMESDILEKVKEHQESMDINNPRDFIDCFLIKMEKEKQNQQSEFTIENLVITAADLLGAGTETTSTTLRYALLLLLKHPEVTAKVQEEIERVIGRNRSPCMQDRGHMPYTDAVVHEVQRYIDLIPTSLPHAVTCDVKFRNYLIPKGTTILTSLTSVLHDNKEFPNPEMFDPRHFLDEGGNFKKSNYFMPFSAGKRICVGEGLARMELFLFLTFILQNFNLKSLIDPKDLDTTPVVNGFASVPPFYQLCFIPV
Data set [7] deals with T2, Cytochrome P450 3A4 (Homo sapiens, UniProt P08684). Description: Inhibition of human liver microsomes CYP3A4 using midazolam as substrate. Type of data set: ADME. Background: Liver microsomes are vesicles of endoplasmic reticulum, rich in cytochrome P450 enzymes.
T2 sequence (P08684 whole entry): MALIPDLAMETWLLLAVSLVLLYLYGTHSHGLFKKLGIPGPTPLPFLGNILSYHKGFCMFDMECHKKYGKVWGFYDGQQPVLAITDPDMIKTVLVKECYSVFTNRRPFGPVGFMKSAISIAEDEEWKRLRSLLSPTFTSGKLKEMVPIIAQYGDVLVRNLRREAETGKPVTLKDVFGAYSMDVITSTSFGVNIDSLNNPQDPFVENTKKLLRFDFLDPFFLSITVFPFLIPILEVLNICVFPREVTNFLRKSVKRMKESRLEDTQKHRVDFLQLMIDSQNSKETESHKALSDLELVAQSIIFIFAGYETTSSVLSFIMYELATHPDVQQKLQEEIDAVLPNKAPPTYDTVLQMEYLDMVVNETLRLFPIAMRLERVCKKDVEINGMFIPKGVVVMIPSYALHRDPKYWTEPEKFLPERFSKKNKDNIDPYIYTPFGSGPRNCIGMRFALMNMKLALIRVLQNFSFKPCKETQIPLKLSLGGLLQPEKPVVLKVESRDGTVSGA
Data set [8] has as its target T2, Cytochrome P450 3A4. Kind of data set: Inhibition of human liver microsomes CYP3A4 using midazolam as substrate preincubated with compound followed by substrate addition. Format: ADME.
The target of data set [9] is T2, Cytochrome P450 3A4. Description: Inhibition of human liver microsomes CYP3A4 using testosterone as substrate. Type of data set: ADME.
Data set [10] in a line: Drug metabolism in human hepatocytes assessed as CYP-mediated (2S,3S,4S,5R,6R)-6-(6-amino-2-(5-fluoro-1-(2-fluorobenzyl)-1H-pyrazolo[3,4-b]pyridin-3-yl)-5-(methoxycarbonylamino)pyrimidin-4-ylamino)-3,4,5-trihydroxytetrahydro-2H-pyran-2-carboxylic acid metabolite formation. Format: ADME, cell-based.
Data set [11] is described as follows: Stimulation of rat sGC expressed in CHO cells using GTP as substrate assessed as increase in cGMP formation treated for 6 mins in presence of 30 nM SNAP by luminescence assay. Format: cell-based. Put shortly: (§2)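 CHO reporter cells overexpressing sGC, cultured 1 or 2 d, then loaded 3 h with coelenterazine in calcium-free Tyrode. Compound serial dilutions applied 6 min. Calcium added (final 3 mM) and luminescence read for 40 s by CCD camera. SNAP co-applied at 30 or 100 nM where stated. ODQ condition: 10 μM ODQ pretreatment for 3 h.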

Data set [12] is described as follows: Stimulation of rat sGC expressed in CHO cells using GTP as substrate assessed as increase in cGMP formation treated for 6 mins in presence of sGC inhibitor ODQ by luminescence assay. Format: cell-based. Put shortly:
as §2

A further data set relates to Saphenous artery. Kind of data set: Inhibition of phenylephrine-induced contractions in Chinchilla rabbit saphenous artery rings administered at the beginning of the last resting period of 28 mins. The settings on record: Oryctolagus cuniculus. Format: functional.
A further data set has as its system Heart. Kind of data set: Antihypertensive activity in Wistar Langendorff-perfused heart rat model assessed as reduction in coronary perfusion pressure administered for 20 mins. Type of data set: functional, tissue-based. Put shortly:
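Male Wistar rats (200−250 g) anesthetized with Narcoren 100 mg/kg ip. Excised heart Langendorff-perfused at constant flow 10 mL/min with Krebs−Henseleit buffer gassed with 95% O2/5% CO2. Values expressed as relative change from baseline before compound application.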

In data set [13] the test system is Rattus norvegicus. Description: Antihypertensive activity in L-NAME-treated renin transgenic rat co-expressing RenTG(mRRen2)27 assessed as reduction in systolic blood pressure increase at 3 to 10 mg/kg, administered qd via oral gavage up to 21 days. Format: functional, organism-based. Put shortly: (§3)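 Male RenTG(mRRen2)27 rats, 8 weeks old, given L-NAME in drinking water (50 mg/L) throughout. Randomised to placebo (2 mL/kg qd, n = 20) or 3 and 10 mg/kg/day po by gavage qd (n = 15 per group). Tail-cuff blood pressure on day 0, 7, 14 and 21. Plasma taken at day 22 end. Unpaired t test, mean ± SEM.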

Data set [14] deals with Rattus norvegicus. Kind of data set: Antihypertensive activity in L-NAME-treated renin transgenic rat co-expressing RenTG(mRRen2)27 assessed as reduction in heart hypertrophy in right ventricle administered qd via oral gavage up to 21 days relative to control. Format: functional. Put shortly:
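Renin transgenic RenTG(mRRen2)27 male rats, 8 weeks old, on L-NAME drinking water (50 mg/L). Dosed by gavage qd with placebo (n = 20) or 3 or 10 mg/kg/day (n = 15 each). At day 22 animals were anesthetized and sacrificed, and left and right ventricles were dissected and weighed for hypertrophy. Unpaired t test versus placebo.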

The test system of data set [15] is Rattus norvegicus. Kind of data set: Antihypertensive activity in L-NAME-treated renin transgenic rat co-expressing RenTG(mRRen2)27 assessed as reduction in Kim-1 expression at 3 to 10 mg/kg administered qd via oral gavage up to 21 days. Format: functional, organism-based. Put shortly:
as §3

The subject of data set [16] is Rattus norvegicus. Kind of data set: Effect on mortality in L-NAME-treated renin transgenic rat co-expressing RenTG(mRRen2)27 assessed as survival rate at 3 mg/kg administered qd via oral gavage up to 21 days (reference value: 25%). Type of data set: functional. The settings on record: 504 h.
The test system of data set [17] is Rattus norvegicus. Description: Effect on mortality in L-NAME-treated renin transgenic rat co-expressing RenTG(mRRen2)27 assessed as survival rate at 10 mg/kg administered qd via oral gavage up to 21 days (reference value: 25%). Type of data set: functional. The following applies: 504 h.
The next data set has as its system Artery. Description: Inhibition of U46619-induced contractions in porcine coronary artery rings. Format: functional. The settings on record: Sus scrofa.

The clearance is a measure of how efficiently the substance is removed, as volume per time. Read a low clearance as inefficient removal. By bioavailability is commonly meant dose-corrected exposure relative to a reference, in per cent. A lower bioavailability goes with poor availability. In general, pIC50 refers to −log10 of the IC50, conventionally taken in molar units. As usually defined, the pEC50 is the EC50 on a negative log10 scale, so that one unit is a factor of ten. As to `COC(=O)Nc1c(N)nc(-c2nn(Cc3ccccc3F)c3ncc(F)cc23)nc1N` [VERICIGUAT], in [1], the MEC was 0.3 µM. For the same compound, the Vd in [2] turned out to be 1.4 L/kg. This compound showed a clearance in [3] of 3.33 mL/min/kg. Also, the half-life in [4] is 6.2 h. In addition, the bioavailability came to 65% in data set [5] and 75% in [6]. Further, the negative logarithm of the IC50 (pIC50) at Cytochrome P450 2C19 was < 4.30; against Cytochrome P450 3A4 [7], < 4.30; at Cytochrome P450 3A4 [8], < 4.30; against Cytochrome P450 3A4 [9], < 4.30; in the data set on Saphenous artery, 6.10; with Artery, 6.02. Also, the Drug metabolism entry in data set [10] is “Metabolite_Detected”. Further, the pEC50 is 7.41 in data set [11] and 6.59 in [12]. Also, the Activity result in the data set on Heart and with Rattus norvegicus [14] was “Dose-dependent effect” in each case. Moreover, the result with Rattus norvegicus [13] and with Rattus norvegicus [15] was Active. The survival at 3 mg/kg with Rattus norvegicus [16] is 70%. Further, in the data set on Rattus norvegicus [17], the survival at 10 mg/kg is 90%.
